Assay results reported in ChEMBL document CHEMBL2311407, “Design and synthesis of diazatricyclodecane agonists of the G-protein-coupled receptor 119” (J Med Chem, 2013).
Values after ≈ are worked out from the molar mass of the structure shown.

Tests used:
[1] = Tmax in Beagle dog at 10 mg/kg, po administered as spray dried dispersion; type: ADME, organism-based, Canis lupus familiaris; set-up: dose 10 mg/kg, route oral; conditions: in vivo
Method in brief: (§1)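 Oral gavage in male beagle dogs at 10, 30 or 100 mg/kg, 5 mL/kg, as 25% spray dried dispersion in 20 mM Tris buffer in 0.5% methylcellulose and 0.5% HPMCAS-HF, pH 7.4. Plasma concentrations are total drug. Values are the mean of two animals. F is based on 1 mg/kg iv dog data.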

[2] = Cmax in Sprague-Dawley rat at 3 mg/kg, po administered as spray dried dispersion; type: ADME, organism-based; set-up: dose 3 mg/kg, route oral; conditions: in vivo
Method in brief: (§2)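 Rats were dosed po at 0.6 mL/kg with a 25% amorphous spray dried dispersion (with HPMCAS-HF) in 20 mM Tris buffer with 0.5% methylcellulose + 0.5% HPMCAS-HF, pH 7.4. Plasma concentrations are total drug. Data are mean ± SD of three animals. F is based on 1 mg/kg rat iv data.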

[3] = Tmax in Sprague-Dawley rat at 30 mg/kg, po dosing of milled material in 0.5% methylcellulose; type: ADME, organism-based; set-up: dose 30 mg/kg, route oral; conditions: in vivo
Method in brief: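 Nanomilled material (about 190 nm after milling) was suspended in 0.5% methylcellulose and dosed orally to rats. Plasma concentrations are reported as total drug. Values are mean ± SD from three animals.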

[4] = Tmax in Sprague-Dawley rat at 3 mg/kg, po dosing of milled material in 0.5% methylcellulose; type: ADME, organism-based; set-up: dose 3 mg/kg, route oral; conditions: in vivo
Method in brief: (§3)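 Rat po dosing of milled material (2−25 μm premilling, about 190 nm postmilling) suspended in 0.5% methylcellulose. Plasma concentrations are total drug. Data are mean ± SD of three animals. F is calculated from 1 mg/kg rat iv data.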

[5] = Oral bioavailability in Sprague-Dawley rat at 3 mg/kg dosed as milled material in 0.5% methylcellulose; type: ADME, organism-based; conditions: in vivo; method in brief: as §3
[6] = Oral bioavailability in Beagle dog at 30 mg/kg administered as spray dried dispersion; type: ADME, organism-based, Canis lupus familiaris; conditions: in vivo; method in brief: as §1
[7] = Half life in Beagle dog at 1 mg/kg, iv; type: ADME, organism-based, Canis lupus familiaris; set-up: dose 1 mg/kg, route intravenous; conditions: in vivo
Method in brief: (§4)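 Male beagle dogs received 1 mg/kg iv at 2 mL/kg in 5% dimethylacetamide/75% PEG200/20% (30% SBE-CD). Plasma concentrations are total drug. Values are the mean of two animals.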

[8] = Thermodynamic solubility of the compound in PBS at pH 1.2; type: physicochemical; conditions: read-out: Therm_solubility
[9] = AUC in Beagle dog at 30 mg/kg, po administered as spray dried dispersion; type: ADME, organism-based, Canis lupus familiaris; set-up: dose 30 mg/kg, route oral; conditions: plasma; method in brief: as §1
[10] = Oral bioavailability in Sprague-Dawley rat at 3 mg/kg administered as spray dried dispersion; type: ADME, organism-based; conditions: in vivo; method in brief: as §2
[11] = Half life in Beagle dog at 3 mg/kg, po administered as spray dried dispersion; type: ADME, organism-based, Canis lupus familiaris; set-up: dose 3 mg/kg, route oral; conditions: in vivo
Method in brief: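 Male beagle dogs were dosed po at 3 mg/kg, 0.6 mL/kg, as 25% spray dried dispersion in 20 mM Tris buffer with 0.5% methylcellulose + 0.5% HPMCAS-HF, pH 7.4. Plasma concentrations are total drug. Values are the mean of two animals. F is calculated against 1 mg/kg iv dog data.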

[12] = Thermodynamic solubility of the compound in PBS at pH 7.4; type: physicochemical; conditions: read-out: Therm_solubility
[13] = AUC in Sprague-Dawley rat at 30 mg/kg, po administered as spray dried dispersion; type: ADME, organism-based; set-up: dose 30 mg/kg, route oral; conditions: plasma; method in brief: as §2
[14] = Cmax in Beagle dog at 100 mg/kg, po administered as spray dried dispersion; type: ADME, organism-based, Canis lupus familiaris; set-up: dose 100 mg/kg, route oral; conditions: in vivo; method in brief: as §1
[15] = Half life in Sprague-Dawley rat at 1 mg/kg, iv; type: ADME, organism-based; set-up: dose 1 mg/kg, route intravenous; conditions: in vivo
Method in brief: (§5)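 Rats received 1 mg/kg iv in 10% N-methylpyrrolidone and 90% of a 30% SBE-CD solution. Plasma concentrations are total drug. Data are mean ± SD of three animals.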

[16] = AUC in Sprague-Dawley rat at 1 mg/kg, iv; type: ADME, organism-based; set-up: dose 1 mg/kg, route intravenous; conditions: plasma; method in brief: as §5
[17] = Oral bioavailability in Sprague-Dawley rat at 30 mg/kg administered as milled material in 0.5% methylcellulose; type: ADME, organism-based; conditions: in vivo; method in brief: as §3
[18] = Cmax in Sprague-Dawley rat at 3 mg/kg, po dosing in 0.5% methylcellulose; type: ADME, organism-based; set-up: dose 3 mg/kg, route oral; conditions: in vivo
Method in brief: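 Rats were dosed orally at 3 mg/kg in 0.5% methylcellulose. Plasma concentrations are total drug. Data are mean ± SD of three animals. F is based on 1 mg/kg rat iv PK.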

[19] = AUC in Beagle dog at 10 mg/kg, po administered as spray dried dispersion; type: ADME, organism-based, Canis lupus familiaris; set-up: dose 10 mg/kg, route oral; conditions: plasma; method in brief: as §1
[20] = Fraction unbound in Beagle dog plasma; type: ADME, cell-free, Canis lupus familiaris
[21] = Oral bioavailability in Beagle dog at 10 mg/kg administered as spray dried dispersion; type: ADME, organism-based, Canis lupus familiaris; conditions: in vivo; method in brief: as §1
[22] = Volume of distribution at steady state in Sprague-Dawley rat at 1 mg/kg, iv; type: ADME, organism-based; set-up: dose 1 mg/kg, route intravenous; conditions: in vivo, read-out: Vdss
Method in brief: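 Rats received an iv dose of 1 mpk in a vehicle of 10% N-methylpyrrolidone and 90% SBE-CD solution prepared at 30%. Plasma concentrations are total drug. Values are mean ± SD from three animals.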

[23] = Apparent intrinsic clearance in human liver microsomes; type: ADME, Microsome; conditions: read-out: CLH(app)
[24] = Cmax in Beagle dog at 1 mg/kg, iv; type: ADME, organism-based, Canis lupus familiaris; set-up: dose 1 mg/kg, route intravenous; conditions: in vivo; method in brief: as §4
[25] = Cmax in Sprague-Dawley rat at 30 mg/kg, po administered as spray dried dispersion; type: ADME, organism-based; set-up: dose 30 mg/kg, route oral; conditions: in vivo; method in brief: as §2
[26] = Cmax in Beagle dog at 10 mg/kg, po administered as spray dried dispersion; type: ADME, organism-based, Canis lupus familiaris; set-up: dose 10 mg/kg, route oral; conditions: in vivo; method in brief: as §1

`Cc1c(Oc2ccc(-n3cnnn3)cc2F)ncnc1N1C2CC3CC1CC(C2)N3C(=O)OC1(C)CC1` showed a Tmax [1] of 1 h, a Cmax [2] of 484 ng/mL and a Tmax [3] of 6 h. It also gave a Tmax [4] of 4.7 h, a bioavailability [5] of 78% and a bioavailability [6] of 54%. For the same compound, the half-life [7] was 26.8 h, the solubility thermodynamic [8] was 4.8 µg/mL (≈ 9.48 µM) and the AUC [9] was 76800 ng·h/mL. The bioavailability [10] was > 100%, the half-life [11] was 20 h and the solubility thermodynamic [12] was 0.7 µg/mL (≈ 1.38 µM). For the same compound, the AUC [13] was 49100 ng·h/mL, the Cmax [14] was 6030 ng/mL and the half-life [15] was 4.34 h. For the same compound, the AUC [16] was 1360 ng·h/mL, the bioavailability [17] was 31% and the Cmax [18] was 24.2 ng/mL. For the same compound, the AUC [19] was 41000 ng·h/mL, the fraction unbound [20] was 0.014 and the bioavailability [21] was 87%. The Vd [22] was 3.96 L/kg, the CLint scaled [23] was < 9.5 mL/min/kg and the Cmax [24] was 515 ng/mL. The Cmax [25] was 3490 ng/mL and the Cmax [26] was 1950 ng/mL.
